Calls of active or inactive are those of the source.

Series [1] has as its system Mus musculus. The series is described as follows: Anti-fibrotic activity in C57BL/6 mouse model of unilateral ureter obstruction-induced kidney inflammation and fibrosis assessed as reduction in macrophage infiltration into the obstructed kidney at 3 mg/kg, ip dosed daily for 7 days by F4/80 antibody staining based assay. In kind it is functional, organism-based. The note with it: time 7.0 day. In short, it runs like this:
(§1)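 Mice with unilateral ureter obstruction to induce kidney inflammation and fibrosis, given compound or vehicle intraperitoneally. Ligated (UUO) and contralateral kidneys taken at day 7. Fibrosis read by AZAN and Sirius Red staining, with Sirius Red imaged under bright and polarized light. Macrophages detected by F4/80 staining, quantified as positive area. Col1a1, FN1, TNFα and Ccl2 mRNA measured in whole-kidney homogenates by real-time qRT-PCR normalized to GAPDH.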

Series [2] has as its target T1, Polyunsaturated fatty acid lipoxygenase ALOX12 (Homo sapiens) (UniProt P18054).
T1 sequence (whole entry): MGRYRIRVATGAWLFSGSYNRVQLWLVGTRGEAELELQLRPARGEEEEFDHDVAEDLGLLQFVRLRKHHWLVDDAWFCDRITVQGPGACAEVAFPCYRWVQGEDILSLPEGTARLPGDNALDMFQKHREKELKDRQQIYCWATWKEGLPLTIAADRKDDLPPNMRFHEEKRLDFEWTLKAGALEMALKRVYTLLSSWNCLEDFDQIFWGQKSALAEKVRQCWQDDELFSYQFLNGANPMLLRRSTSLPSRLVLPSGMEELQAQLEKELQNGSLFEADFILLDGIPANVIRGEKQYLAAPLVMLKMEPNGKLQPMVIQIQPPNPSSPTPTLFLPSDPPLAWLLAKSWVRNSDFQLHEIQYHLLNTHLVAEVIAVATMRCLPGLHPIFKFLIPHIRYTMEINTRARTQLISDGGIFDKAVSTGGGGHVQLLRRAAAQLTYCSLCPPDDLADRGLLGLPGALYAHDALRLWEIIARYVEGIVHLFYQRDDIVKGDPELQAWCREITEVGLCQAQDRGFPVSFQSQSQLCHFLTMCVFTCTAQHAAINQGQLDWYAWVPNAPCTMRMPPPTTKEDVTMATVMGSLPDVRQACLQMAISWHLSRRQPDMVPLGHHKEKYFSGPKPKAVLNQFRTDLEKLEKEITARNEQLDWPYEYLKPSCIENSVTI
The series is described as follows: Activation of 12-LOX in human PMNL pre-incubated for 15 mins before addition of AA and A23187 and measured after 10 mins by HPLC/UV assay. As to conditions: filed as activator, time 25.0 min.

Series [3] addresses T2, Polyunsaturated fatty acid 5-lipoxygenase (Homo sapiens, UniProt P09917).
T2 sequence (P09917 whole entry): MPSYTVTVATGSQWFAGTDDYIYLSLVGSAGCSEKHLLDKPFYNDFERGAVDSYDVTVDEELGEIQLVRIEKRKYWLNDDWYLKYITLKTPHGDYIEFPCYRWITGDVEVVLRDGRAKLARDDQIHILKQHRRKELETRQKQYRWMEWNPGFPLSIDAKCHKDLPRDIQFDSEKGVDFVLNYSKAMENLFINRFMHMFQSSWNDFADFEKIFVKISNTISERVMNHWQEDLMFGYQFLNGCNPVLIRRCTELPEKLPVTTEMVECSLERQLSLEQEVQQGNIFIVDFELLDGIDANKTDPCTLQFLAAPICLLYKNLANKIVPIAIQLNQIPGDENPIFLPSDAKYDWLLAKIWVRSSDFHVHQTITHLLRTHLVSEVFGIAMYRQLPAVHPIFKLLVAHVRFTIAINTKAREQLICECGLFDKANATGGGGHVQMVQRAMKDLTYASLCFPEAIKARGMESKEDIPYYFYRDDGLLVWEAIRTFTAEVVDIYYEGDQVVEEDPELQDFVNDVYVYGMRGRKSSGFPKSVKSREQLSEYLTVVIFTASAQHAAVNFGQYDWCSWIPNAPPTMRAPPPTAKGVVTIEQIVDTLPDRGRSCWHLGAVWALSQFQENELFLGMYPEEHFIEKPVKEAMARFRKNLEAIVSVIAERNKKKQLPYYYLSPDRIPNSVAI
Description: Inhibition of 5-LOX (unknown origin) expressed in Escherichia coli BL21-(DE3) pre-incubated for 15 mins before AA substrate addition and measured after 10 mins by HPLC/UV assay. The procedure, abridged:
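Recombinant 5-LOX activity measured with arachidonic acid as substrate; product formation monitored by HPLC. IC50 from at least three independent determinations (n ≥ 3), reported with 95% confidence interval.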

A short description of series [4]: Cmax in Swiss CD-1 mouse at 3 mg/kg, po administered as single dose by LC-MS analysis. On the set-up: route oral, dose 3 mg/kg. In kind it is ADME, organism-based. The note with it: in vivo. The procedure, abridged:
(§2)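 Male Swiss CD-1 mice received a single oral dose of 3 mg/kg in 1% methylcellulose/Tween80 (99:1); nine mice treated, three vehicle controls, three mice per time point. Serum analyzed by LC-MS for concentration–time profile.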

Series [5] relates to Mus musculus. The series is described as follows: Anti-fibrotic activity in C57BL/6 mouse model of unilateral ureter obstruction-induced kidney inflammation and fibrosis assessed as inhibition of tubulo-interstitial fibrosis by measuring reduced fibrillar collagen at 3 mg/kg, ip dosed daily for 7 days by Sirius red staining method. The note with it: time 7.0 day. The series is classed as functional, organism-based. The procedure, abridged:
as §1

A short description of series [6]: Tmax in Swiss CD-1 mouse at 3 mg/kg, po administered as single dose by LC-MS analysis. The series is classed as ADME, organism-based. The note with it: in vivo. In short, it runs like this:
as §2

A short description of series [7]: Metabolic stability in rat liver microsomes assessed as compound remaining after 60 mins. As to conditions: read-out: Stabilty. The series is classed as ADME, Microsome. In short, it runs like this: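 Compound incubated with rat liver microsomes for 60 min; percent parent compound remaining determined; n ≥ 3.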
A general note: Microsomes from liver hold many membrane-bound enzymes, among them those of drug oxidation.

Series [8] deals with T2, Polyunsaturated fatty acid 5-lipoxygenase. Description: Inhibition of 5-LOX in human PMNL assessed as reduction in 5-HETE and LTB4 formation pre-incubated for 15 mins before addition of AA and A23187 and measured after 10 mins by HPLC/UV assay.
Series [9] can be described thus: Half life in Swiss CD-1 mouse at 3 mg/kg, po administered as single dose by LC-MS analysis. The series is classed as ADME, organism-based. The note with it: in vivo. The procedure, abridged:
as §2

For series [10], the system named is Mus musculus. The series is described as follows: Anti-fibrotic activity in C57BL/6 mouse model of unilateral ureter obstruction-induced kidney inflammation and fibrosis assessed as reduction in Col1a1 mRNA expression at 3 mg/kg, ip dosed daily for 7 days by real-time qPCR analysis. In kind it is functional, organism-based. As to conditions: time 7.0 day. In short, it runs like this: as §1
On the technique in general: In qPCR the cycle at which signal appears reflects the starting amount.

For series [11], the system named is Mus musculus. The series is described as follows: Anti-inflammatory activity in C57BL/6 mouse model of unilateral ureter obstruction-induced kidney inflammation and fibrosis assessed as reduction in TNFalpha mRNA expression at 3 mg/kg, ip dosed daily for 7 days by real-time qPCR analysis. In kind it is functional, organism-based. As to conditions: time 7.0 day. The procedure, abridged:
as §1

The nature of series [12]: T>IC50 in Swiss CD-1 mouse at 3 mg/kg, po administered as single dose by LC-MS analysis. The series is classed as ADME, organism-based. As to conditions: in vivo. In short, it runs like this: as §2
The species entered for series [13] is Mus musculus. Description: Inhibition of sEH in naive mouse assessed as increase in plasma EET/DHET ratio level. The series is classed as functional. In short, it runs like this:
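Plasma from naive mice given a single oral 3 mg/kg dose analyzed for EET/DHET ratio as a read-out of sEH inhibition.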

Series [14] deals with Mus musculus. Description: Anti-fibrotic activity in C57BL/6 mouse model of unilateral ureter obstruction-induced kidney inflammation and fibrosis assessed as reduction in FN1 mRNA expression at 3 mg/kg, ip dosed daily for 7 days by real-time qPCR analysis. In kind it is functional, organism-based. The note with it: time 7.0 day. The procedure, abridged: as §1
The test system of series [15] is HepG2. Description: Cytotoxicity in human HepG2 cells assessed as effect on cell viability up to 25 uM incubated for 48 hrs by CellTiter-Glo luminescent cell viability assay. The series is classed as cell-based. The note with it: hepg2, 48 h. The procedure, abridged: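 Cell viability measured by CellTiter-Glo luminescence, quantifying ATP as an indicator of viable cells.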
(In ATP-based viability assays light output follows the ATP content of the culture.)

As usually defined, the IC50 is the midpoint of a concentration-inhibition curve. As a reminder, the Cmax is the peak of the concentration-time curve. One may read the Tmax as the time at which the peak concentration occurs. The half-life is the time needed for the level to fall by half in the phase considered. Low values mean fast loss, high ones slow loss. On to `C[C@H](C#Cc1cccc(C(=O)NCCC(c2ccc(F)cc2)c2ccc(F)cc2)c1)N(O)C(N)=O`, for which the result in [1], in series [2], in series [5], in series [10], in [11] and in series [13] was Active. Moreover, the result in series [14] was Active. Moreover, the IC50 was found to be 110 nM in series [3] and 210 nM in series [8]. Also, the concentration in series [4] peaked (Cmax) at 700 nM. The Tmax in series [6] was 1 h. In addition, the remaining at 1 h in series [7] worked out at 50%. This compound also showed a half-life in series [9] of 1.3 h. The “T>IC50” value in series [12] was 3 h. In addition, in series [15], the Activity entry is recorded as “Non-Toxic”.

The values above are taken from ChEMBL document CHEMBL4725418, “Design, Synthesis, and Structure-Activity Relationship Studies of Dual Inhibitors of Soluble Epoxide Hydrolase and 5-Lipoxygenase” (J Med Chem, 2020).
